# Compound activity (PubChem)
# The full list was thinned out, with hits kept by preference.
# UPR XBP1 act – activators of adaptive arm of unfolded protein response (XBP1); activation, % at 20 µM; AID 463104; CHO-XBP1 luciferase reporter, IRE1-XBP1 UPR activation, luminescence; percent of tunicamycin response, DMSO as zero; 0.33% of 330,000 active;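 active = versus positive control, 20 µM dose yields 30% or more activation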;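 also: 100% = tunicamycin at 10 µg/mL and 0% = DMSO only wells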
#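 Material: CHO cell line with stable XBP1 luciferase reporter; buffer or medium: F12 medium containing 10% fetal bovine serum; compound: single point, 20 µM final compound, 1% DMSO; incubation: 6 h treatment, 37 °C; measured by: glow luminescence from Steady-Glo reagent; evaluation: activation, % of tunicamycin; control set: tunicamycin high, DMSO low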
# Beta2AR agonist – agonists of human beta-2 adrenergic receptor inducing internalization; Am2.2-beta2AR cells, FAP receptor internalization, flow cytometry; response, % (concentration not given with the values); 0.43% of 340,000 active;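 active = response above a set limit, near 3 SD of response in nonfluorescent compounds, cut at about 42% in these data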
# CHOP UPR activ – apoptotic UPR (CHOP) activation; AID 449763; CHO-CHOP luciferase reporter, luminescence; percent of tunicamycin response over DMSO baseline; activation, % at 10 µM; 0.34% of 330,000 active;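 active = at 10 µM dose, activation of 40% or more, normalized to positive control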;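 also: 100% = tunicamycin at 10 µg/mL and 0% = DMSO alone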
#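 System: CHO CHOP reporter cells. Amount: 500 cells per well. Buffer or medium: F12 medium, 10% FBS. Compound dosing: one dose, 10 µM in 0.5% DMSO. Incubation: 6 h compound exposure at 37 °C after overnight seeding. Technique: Steady-Glo luciferase luminescence. Benchmarks: tunicamycin and DMSO controls.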
# VLA-4 inh – inhibition in a human VLA-4 binding assay | VLA-4 expressing cells, ligand binding flow cytometry | 0.2% of 330,000 active | P13612 | inhibition, % (about 7 µM as worked out from the volumes in the protocol) | AID 2557; in the data active = inhibition above about 50%
# Target sequence (P13612 whole entry, looked up): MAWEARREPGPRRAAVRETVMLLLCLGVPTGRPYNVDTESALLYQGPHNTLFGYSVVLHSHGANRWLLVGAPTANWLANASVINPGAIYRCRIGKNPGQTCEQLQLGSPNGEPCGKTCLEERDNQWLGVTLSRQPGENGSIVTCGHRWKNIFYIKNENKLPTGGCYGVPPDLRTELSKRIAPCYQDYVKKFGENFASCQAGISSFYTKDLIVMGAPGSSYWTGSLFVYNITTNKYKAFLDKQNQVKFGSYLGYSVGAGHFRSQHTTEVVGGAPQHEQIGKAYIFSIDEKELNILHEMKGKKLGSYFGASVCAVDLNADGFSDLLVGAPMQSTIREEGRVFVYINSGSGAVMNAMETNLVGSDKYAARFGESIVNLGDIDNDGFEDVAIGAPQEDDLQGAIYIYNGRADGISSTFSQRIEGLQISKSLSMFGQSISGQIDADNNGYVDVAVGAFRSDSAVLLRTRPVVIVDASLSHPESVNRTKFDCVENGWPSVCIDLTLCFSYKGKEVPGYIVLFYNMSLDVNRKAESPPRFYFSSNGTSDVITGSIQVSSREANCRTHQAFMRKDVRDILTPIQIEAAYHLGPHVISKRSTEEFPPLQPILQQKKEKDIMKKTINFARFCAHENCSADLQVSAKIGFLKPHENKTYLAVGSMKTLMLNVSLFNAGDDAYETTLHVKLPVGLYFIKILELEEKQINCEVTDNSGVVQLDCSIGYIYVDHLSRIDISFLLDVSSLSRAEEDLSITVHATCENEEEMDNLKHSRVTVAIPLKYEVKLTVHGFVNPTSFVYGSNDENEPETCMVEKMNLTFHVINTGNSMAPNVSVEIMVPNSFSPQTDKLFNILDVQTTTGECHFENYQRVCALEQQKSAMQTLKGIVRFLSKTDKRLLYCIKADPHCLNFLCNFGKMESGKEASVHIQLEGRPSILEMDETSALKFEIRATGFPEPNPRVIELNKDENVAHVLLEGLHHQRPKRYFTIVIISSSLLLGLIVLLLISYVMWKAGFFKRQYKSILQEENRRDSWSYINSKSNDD
# CHOP inhibitor – CHOP inhibition in unfolded protein response. CHO-K1 CHOP-promoter luciferase, tunicamycin-induced, 15-18 h. inhibition, % at 10 µM. 3.8% of 220,000 active;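 active = compounds that reduced the stress-induced luciferase reporter signal by more than about 70% of percent inhibition, limit read from the data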;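 also: 0% = tunicamycin plus vehicle and 100% = wells without tunicamycin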
# Numbers without * were called inactive; · = not tested or not shown.
SMILES,UPR XBP1 act,Beta2AR agonist,CHOP UPR activ,VLA-4 inh,CHOP inhibitor
Cc1ccc(S(=O)(=O)N2CCOCC2)cc1NC(=O)CSCc1c(C)noc1C,-1,-4,-3,10,·
CCCc1ccc(OCc2ccc(C(=O)OC)o2)c(OC)c1,0,8,3,0,78*
O=C(NC1CCN(S(=O)(=O)c2ccc(F)cc2)CC1)c1cccc(F)c1,-6,5,-3,-8,·
COc1ccc(/C(C)=N/OC/C(O)=C(\C#N)c2nc3ccccc3[nH]2)c(OC)c1,1,-14,1,-6,95*
CCOc1ccc(NC(=NCc2ccc3c(c2)OCO3)SC2CC(=O)N(c3ccccc3)C2=O)cc1 (centres undefined),-1,9,1,-2,19
Cn1c(CNC(=O)c2ccc(Cl)cc2)nnc1SCC(=O)Nc1sc2c(c1C#N)CCCC2,0,-5,1,10,91*
O=C(OCC(=O)c1c[nH]c2ccccc12)c1ccc([N+](=O)[O-])s1,-1,0,1,24,38
O=C(COC(=O)C12CC3CC(CC(C3)C1)C2)Nc1ccc(OC(F)F)cc1,4,5,-2,-7,94*
COc1ccc(C(=O)Nc2ccc(Oc3nc(C)nc4sc(-c5ccccc5)cc34)cc2)cc1OC,4,2,6,1,81*
Cc1cccc(C(=O)Nc2ccc(C(=O)/C=C/c3cccnc3)cc2)c1,·,80*,·,13,-56
O=C1c2ccccc2C(=Nc2ccccc2)C1c1cccc(Br)c1 (centres undefined),4,-5,0,1,72*
C(=N\Nc1nc2ccccc2[nH]1)/c1cccc2cccnc12,0,7,2,-12,88*
O=C(CS(=O)CC(=O)N(CC(=O)NC1CCCC1)c1ccccc1F)Nc1ccc(F)cc1 (centres undefined),1,-2,1,-5,·
Cn1c(CSCc2ccc(Cl)cc2)nnc1SCC(=O)Nc1nc2ccccc2s1,-1,0,3,-3,92*
CCc1ccc(NC(=O)CN2CCCN(S(=O)(=O)c3ccc(F)cc3)CC2)cc1,-3,-4,-1,6,·
CN(C(=O)c1cccc(NC(=O)Cc2ccc(NC(=O)C3CCN(S(=O)(=O)c4cccc([N+](=O)[O-])c4)CC3)cc2)c1)C1CC1,·,3,·,·,·
Cc1ccc(C23CC4CC(CC(C(=O)N(C)C)(C4)C2)C3)cc1,0,-5,-2,1,·
CN1CCCN(S(=O)(=O)c2cccc(C#N)c2)CC1,-4,1,0,26,·
COC(=O)[C@]1(Cc2ccccc2)N[C@H](CN(C)C(=O)Nc2ccc(OC)cc2)[C@@H]2C(=O)N(C)C(=O)[C@@H]21,1,-8,0,-4,·
C=CCn1c(C)cc(C(=O)CSc2nc3ccccc3o2)c1C,-4,-4,1,9,74*
Cc1ccc(CNC(=O)c2ccc(N3CCCC3=O)cc2)cc1,1,-14,-2,4,-7
C/C=C/CSc1nc2c(c(=O)[nH]c(=O)n2C)n1Cc1ccc(C)cc1,5,7,2,12,86*
CN(C)CCCNC(=O)/C(=C\c1ccc(-c2ccc(Br)cc2)o1)NC(=O)c1ccccc1,0,31,2,2,81*
CCCCn1c(C)cc(C)c(S(=O)(=O)c2ccccc2C)c1=O,-2,4,0,6,94*
O=C(NCc1ccccc1)c1nc(S(=O)(=O)Cc2ccccc2)ncc1Cl,-11,26,105*,25,·
SMILES,UPR XBP1 act,Beta2AR agonist,CHOP UPR activ,VLA-4 inh,CHOP inhibitor
O=C1NC(c2ccccc2)(C(F)(F)F)SC2=NCCCN12 (centres undefined),-4,-3,0,3,8
Cc1cc(NC(=S)NC(=O)CC(C)C)ccc1Br,-1,11,2,5,83*
COc1cccc(N2CCN(c3ncnc4c3cnn4-c3ccc(C)cc3C)CC2)c1,-9,40,-7,-23,98*
O=C(CN1CCCC1)Nc1c(Cl)cccc1Cl,-3,-3,2,12,·
Clc1ccc(/C=N/NC(=Nc2ccccc2)c2ccccn2)c(Cl)c1,0,21,-2,30,81*
N#C/C(=N\Nc1cccc([N+](=O)[O-])c1)C(=O)c1ccc(Br)cc1,1,21,2,9,79*
CCOC(=O)C1CCCN(Cc2c(Cl)cccc2Cl)C1 (centres undefined),-1,19,-1,-3,71*
Oc1c(CN2CCN(c3ccccc3)CC2)cc(Br)c2cccnc12,·,28,·,-5,89*
O=C(Oc1ccc2ccccc2c1Br)N1CCCCCC1,-1,62*,1,15,29
COc1cccc(C(=O)NCC(=O)N/N=C/c2cccs2)c1,0,-8,0,5,-6
O=C(Cn1cnc2ccccc2c1=O)Nc1nnc(SCc2ccc(Cl)cc2)s1,0,0,0,0,86*
CCc1ccc(Nc2nnc(SCn3nnc4ccccc4c3=O)s2)cc1,-1,-4,1,-2,82*
CCS(=O)(=O)N1CCC(C(=O)Nc2cccc(C(C)=O)c2)CC1,0,-5,2,3,73*
N#Cc1c(NC(=O)COC(=O)c2ccc(O)cc2O)sc2c1CCC2,-3,5,-1,2,·
Cc1ccc(Sc2ncnc3onc(C)c23)cc1,3,21,8,-4,26
Cc1ccccc1N1CC(C(=O)N2CCCCCC2)CC1=O (centres undefined),0,4,2,3,·
CCOc1ccc(NC(=O)COC(=O)C2(C)CC2(Cl)Cl)c([N+](=O)[O-])c1 (centres undefined),-1,0,2,5,97*
CCOCCCn1c(=NC(=O)c2ccco2)c(C(=O)OCC)cc2c(=O)n3cccc(C)c3nc21,-2,-6,4,1,-12
Cc1ccc(S(=O)(=O)N(CCC(=O)NCc2ccc(S(N)(=O)=O)cc2)c2ccccc2)cc1,-3,0,1,·,·
Cc1nn(-c2ccccc2)c(Cl)c1/C=N/NC(=O)c1cccnc1,4,50*,4,0,6
CCN1CCN(S(=O)(=O)c2ccc(Cl)c(C(=O)NC(C)c3ccccc3Cl)c2)CC1 (centres undefined),0,2,2,9,·
CCn1c(Cn2nnc(-c3ccccc3)n2)nnc1SCc1ccc(Cl)c(Cl)c1,-3,-1,-1,9,81*
C[C@H](CO)N1C[C@H](C)[C@@H](CN(C)S(C)(=O)=O)Oc2c(NC(=O)c3ccncc3)cccc2C1=O,-2,1,3,14,·
CC1(S(=O)(=O)O)CC(=O)c2ccccc2C1=O (centres undefined),-8,13,3,8,·
O=C(Nc1ccc2oc(-c3cccnc3)nc2c1)c1ccc(Br)o1,14,-6,0,-2,77*
CN(C)CCCn1c(N)c(C#N)c2nc3ccccc3nc21,-1,-14,-1,-3,11
Nc1nc(N)nc(-c2ccc(Oc3ccccc3)cc2)n1,-1,-6,-1,38,9
CC(=NCCc1c(C)[nH]c2ccc(OC(F)(F)F)cc12)C1=C(O)CC(c2ccccc2)CC1=O (centres undefined),0,-6,0,-4,72*
